Results reported in ChEMBL document CHEMBL1127344, “Tridentate ligands containing the SNS donor atom set as a novel backbone for the development of technetium brain-imaging agents” (J Med Chem, 1994).

Assays:
Mus musculus [1] = species: Mus musculus; assay: Tested for biodistribution of compound at 60 min in mice kidney; format: ADME, organism-based; conditions: in vivo, 1 h
Summary of the method: (§1)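 Male Swiss albino mice, at least five per group, received HPLC-purified 99mTc complex by tail vein. The complex was reconstituted in 50% methanol (0.1 mL, 2-3 μCi). Mice were killed by cardiectomy under light ether at 1-60 min pi. Organs were weighed and γ-counted against a 1% injected-dose standard to give % dose/organ. Blood and muscle were taken as 7% and 43% of body weight.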

Mus musculus [2] = species: Mus musculus; assay: Tested for biodistribution of compound at 60 min in mice brain; format: ADME, organism-based; conditions: in vivo, 1 h; summary of the method: as §1
Mus musculus [3] = species: Mus musculus; assay: Tested for biodistribution of compound at 30 min in mice urine; format: ADME, organism-based; conditions: in vivo, 0.5 h
Summary of the method: (§2)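 Male Swiss albino mice, at least five per group, received 0.1 mL (2-3 μCi) of HPLC-purified 99mTc complex reconstituted in 50% methanol by tail vein. They were killed by cardiectomy under light ether anesthesia at set times (1-60 min pi). Organs were weighed and γ-counted against a 1% injected-dose standard to give % dose/organ. Blood and muscle were taken as 7% and 43% of body weight.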

Mus musculus [4] = species: Mus musculus; assay: Tested for biodistribution of compound at 30 min in mice stomach; format: ADME, organism-based; conditions: in vivo, 0.5 h; summary of the method: as §2
Rattus norvegicus [5] = species: Rattus norvegicus; assay: Tested for biodistribution of compound at 5 min in rat liver; format: ADME, organism-based; conditions: in vivo
Mus musculus [6] = species: Mus musculus; assay: Tested for biodistribution of compound at 10 min in mice muscle; format: ADME, organism-based, Muscle tissue; conditions: in vivo; summary of the method: as §2
Rattus norvegicus [7] = species: Rattus norvegicus; assay: Tested for biodistribution of compound at 60 min in rat stomach; format: ADME, organism-based; conditions: in vivo, 1 h
Rattus norvegicus [8] = species: Rattus norvegicus; assay: Tested for biodistribution of compound at 30 min in rat s. intestine; format: ADME, organism-based; conditions: in vivo, 0.5 h
Mus musculus [9] = species: Mus musculus; assay: Tested for biodistribution of compound at 30 min in mice heart; format: ADME, organism-based; conditions: in vivo, 0.5 h; summary of the method: as §2
Rattus norvegicus [10] = species: Rattus norvegicus; assay: Tested for biodistribution of compound at 60 min in rat s. intestine; format: ADME, organism-based; conditions: in vivo, 1 h
Rattus norvegicus [11] = species: Rattus norvegicus; assay: Tested for biodistribution of compound at 30 min in rat blood; format: ADME, organism-based; conditions: in vivo, 0.5 h
Summary of the method: (§3)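 Wistar rats under ether anesthesia were dosed through the femoral vein with 0.1 mL of 99mTc complex (3-6 μCi) and dissected 5-60 min pi. Tissue radioactivity was γ-counted against a 1% injected-dose standard and expressed as % dose/organ. Blood and muscle were calculated from sample weight assuming 7% and 43% of body weight.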

Rattus norvegicus [12] = species: Rattus norvegicus; assay: Tested for biodistribution of compound at 60 min in rat kidney; format: ADME, organism-based; conditions: in vivo, 1 h
Rattus norvegicus [13] = species: Rattus norvegicus; assay: Tested for biodistribution of compound at 10 min in rat stomach; format: ADME, organism-based; conditions: in vivo; summary of the method: as §3
Rattus norvegicus [14] = species: Rattus norvegicus; assay: Tested for biodistribution of compound at 30 min in rat spleen; format: ADME, organism-based; conditions: in vivo, 0.5 h
Mus musculus [15] = species: Mus musculus; assay: Tested for biodistribution of compound at 30 min in mice blood; format: ADME, organism-based; conditions: in vivo, 0.5 h; summary of the method: as §2
Mus musculus [16] = species: Mus musculus; assay: Tested for biodistribution of compound at 10 min in mice blood; format: ADME, organism-based; conditions: in vivo; summary of the method: as §2
Rattus norvegicus [17] = species: Rattus norvegicus; assay: Tested for biodistribution of compound at 5 min in rat lungs; format: ADME, organism-based, Lung; conditions: in vivo
Mus musculus [18] = species: Mus musculus; assay: Tested for biodistribution of compound at 10 min in mice lungs; format: ADME, organism-based, Lung; conditions: in vivo; summary of the method: as §2
Rattus norvegicus [19] = species: Rattus norvegicus; assay: Tested for biodistribution of compound at 5 min in rat stomach; format: ADME, organism-based; conditions: in vivo
Mus musculus [20] = species: Mus musculus; assay: Tested for biodistribution of compound at 30 min in mice intestine; format: ADME, organism-based; conditions: in vivo, 0.5 h; summary of the method: as §2
Mus musculus [21] = species: Mus musculus; assay: Tested for biodistribution of compound at 5 min in mice stomach; format: ADME, organism-based; conditions: in vivo; summary of the method: as §1
Mus musculus [22] = species: Mus musculus; assay: Tested for biodistribution of compound at 60 min in mice liver; format: ADME, organism-based; conditions: in vivo, 1 h; summary of the method: as §1
Mus musculus [23] = species: Mus musculus; assay: Tested for biodistribution of compound at 5 min in mice lungs; format: ADME, organism-based, Lung; conditions: in vivo; summary of the method: as §1
Rattus norvegicus [24] = species: Rattus norvegicus; assay: Tested for biodistribution of compound at 30 min in rat l intestine; format: ADME, organism-based; conditions: in vivo, 0.5 h; summary of the method: as §3
Mus musculus [25] = species: Mus musculus; assay: Tested for biodistribution of compound at 5 min in mice muscle; format: ADME, organism-based, Muscle tissue; conditions: in vivo; summary of the method: as §1
Mus musculus [26] = species: Mus musculus; assay: Tested for biodistribution of compound at 10 min in mice kidney; format: ADME, organism-based; conditions: in vivo; summary of the method: as §2
Rattus norvegicus [27] = species: Rattus norvegicus; assay: Tested for biodistribution of compound at 5 min in rat brain; format: ADME, organism-based; conditions: in vivo
Rattus norvegicus [28] = species: Rattus norvegicus; assay: Tested for biodistribution of compound at 10 min in rat lungs; format: ADME, organism-based, Lung; conditions: in vivo; summary of the method: as §3
Rattus norvegicus [29] = species: Rattus norvegicus; assay: Tested for biodistribution of compound at 30 min in rat liver; format: ADME, organism-based; conditions: in vivo, 0.5 h
Mus musculus [30] = species: Mus musculus; assay: Tested for biodistribution of compound at 10 min in mice liver; format: ADME, organism-based; conditions: in vivo; summary of the method: as §2
Mus musculus [31] = species: Mus musculus; assay: Tested for biodistribution of compound at 30 min in mice kidney; format: ADME, organism-based; conditions: in vivo, 0.5 h; summary of the method: as §2
Rattus norvegicus [32] = species: Rattus norvegicus; assay: Tested for biodistribution of compound at 60 min in rat brain; format: ADME, organism-based; conditions: in vivo, 1 h
Mus musculus [33] = species: Mus musculus; assay: Tested for biodistribution of compound at 30 min in mice lungs; format: ADME, organism-based, Lung; conditions: in vivo, 0.5 h; summary of the method: as §2
Rattus norvegicus [34] = species: Rattus norvegicus; assay: Tested for biodistribution of compound at 5 min in rat heart; format: ADME, organism-based; conditions: in vivo

[4-methoxythio)phenolato][N,N-bis(2-mercaptoethyl)-N',N'-diethylethylenediamine] oxotechnetium
Dose/organ (Mus musculus [1]): 1.59% | Dose/organ (Mus musculus [2]): 1.54% | Dose/organ (Mus musculus [3]): 5.06% | Dose/organ (Mus musculus [4]): 1.24% | Dose/organ (Rattus norvegicus [5]): 19.32% | Dose/organ (Mus musculus [6]): 16.49% | Dose/organ (Rattus norvegicus [7]): 2.05% | Dose/organ (Rattus norvegicus [8]): 7.55% | Dose/organ (Mus musculus [9]): 0.19% | Dose/organ (Rattus norvegicus [10]): 8.15% | Dose/organ (Rattus norvegicus [11]): 7.47% | Dose/organ (Rattus norvegicus [12]): 8.73% | Dose/organ (Rattus norvegicus [13]): 2.37% | Dose/organ (Rattus norvegicus [14]): 0.3% | Dose/organ (Mus musculus [15]): 1.29% | Dose/organ (Mus musculus [16]): 1.53% | Dose/organ (Rattus norvegicus [17]): 9.38% | Dose/organ (Mus musculus [18]): 9.78% | Dose/organ (Rattus norvegicus [19]): 2.18% | Dose/organ (Mus musculus [20]): 18.99% | Dose/organ (Mus musculus [21]): 0.96% | Dose/organ (Mus musculus [22]): 35.12% | Dose/organ (Mus musculus [23]): 15.37% | Dose/organ (Rattus norvegicus [24]): 1.27% | Dose/organ (Mus musculus [25]): 24.17% | Dose/organ (Mus musculus [26]): 3.18% | Dose/organ (Rattus norvegicus [27]): 1.45% | Dose/organ (Rattus norvegicus [28]): 7.78% | Dose/organ (Rattus norvegicus [29]): 29.63% | Dose/organ (Mus musculus [30]): 14.14% | Dose/organ (Mus musculus [31]): 2.19% | Dose/organ (Rattus norvegicus [32]): 0.46% | Dose/organ (Mus musculus [33]): 3.09% | Dose/organ (Rattus norvegicus [34]): 0.64%
